Measurements reported in ChEMBL document CHEMBL1135429, “Arylaminoethyl amides as novel non-covalent cathepsin K inhibitors” (J Med Chem, 2002).

Tests used:
Cathepsin S = Cathepsin S (Homo sapiens, UniProt P25774); assay: Inhibition of recombinant human cathepsin S in a fluorescence assay
In short: (§1)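 Each recombinant human enzyme (cathepsin K, L or S) was assayed separately. IC50 values are the mean of two independent experiments, each performed in duplicate.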

Procathepsin L = Procathepsin L (Homo sapiens, UniProt P07711); assay: Inhibition of recombinant human cathepsin L in a fluorescence assay.; in short: as §1
Cathepsin K = molecular target: T1, Cathepsin K (Homo sapiens, UniProt P43235); assay: Inhibition of recombinant human cathepsin K in fluorescence assay; in short: as §1
T1 sequence (P43235 whole entry): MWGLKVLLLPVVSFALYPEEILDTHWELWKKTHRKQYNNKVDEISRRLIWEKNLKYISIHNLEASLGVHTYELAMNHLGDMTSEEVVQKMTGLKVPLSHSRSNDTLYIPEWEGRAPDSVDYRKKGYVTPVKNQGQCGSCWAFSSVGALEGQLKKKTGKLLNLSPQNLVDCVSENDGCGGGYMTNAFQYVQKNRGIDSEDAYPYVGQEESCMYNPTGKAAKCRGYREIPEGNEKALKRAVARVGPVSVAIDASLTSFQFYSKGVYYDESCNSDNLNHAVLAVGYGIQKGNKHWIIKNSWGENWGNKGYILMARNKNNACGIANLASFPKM

[1] = molecular target: Cathepsin K (Oryctolagus cuniculus); assay: Eq. constant (Ki) for inhibition of Cathepsin K was determined by progress curves, following hydrolysis of Z-Phe-Arg- Amc in the absence and presence of compound

Sequence of Procathepsin L (P07711 whole entry): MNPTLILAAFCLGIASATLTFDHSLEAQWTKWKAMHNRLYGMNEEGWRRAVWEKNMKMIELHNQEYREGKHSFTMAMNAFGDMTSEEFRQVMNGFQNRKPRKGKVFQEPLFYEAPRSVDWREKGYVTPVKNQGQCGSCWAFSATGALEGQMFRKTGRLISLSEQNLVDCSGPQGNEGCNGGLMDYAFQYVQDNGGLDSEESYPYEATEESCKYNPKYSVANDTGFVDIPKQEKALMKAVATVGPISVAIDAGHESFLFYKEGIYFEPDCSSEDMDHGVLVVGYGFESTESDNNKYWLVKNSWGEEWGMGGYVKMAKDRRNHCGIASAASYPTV
Sequence of Cathepsin S (P25774 whole entry): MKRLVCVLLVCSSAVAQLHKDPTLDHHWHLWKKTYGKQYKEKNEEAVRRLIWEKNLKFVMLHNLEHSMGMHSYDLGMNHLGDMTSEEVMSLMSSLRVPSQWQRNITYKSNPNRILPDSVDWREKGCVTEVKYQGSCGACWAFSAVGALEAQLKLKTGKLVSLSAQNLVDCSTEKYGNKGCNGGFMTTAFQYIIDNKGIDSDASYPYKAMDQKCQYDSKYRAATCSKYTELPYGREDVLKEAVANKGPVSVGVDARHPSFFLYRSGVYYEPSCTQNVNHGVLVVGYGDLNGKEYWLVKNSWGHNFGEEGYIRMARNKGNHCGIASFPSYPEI

SMILES | IC50 (Cathepsin S) | IC50 (Procathepsin L) | IC50 (Cathepsin K) | Ki [1]
COc1ccc(NCCNC(=O)[C@H](CC(C)C)NC(=O)c2ncn(-c3ccccc3Cl)n2)cc1 | 1900 nM | 2300 nM | 6 nM | 
COc1ccc(NCCNC(=O)[C@H](CC(C)C)NC(=O)c2ccc(C(C)C)cn2)cc1 | 7200 nM | 1500 nM | < 3 nM | 
COc1ccc(NCCNC(=O)[C@H](CC(C)C)NC(=O)c2ncn(-c3cccc(Cl)c3Cl)n2)cc1 | 190 nM | > 10000 nM | 9 nM | 11 nM

The remaining lines, values ahead:

IC50 (Cathepsin S) | IC50 (Procathepsin L) | IC50 (Cathepsin K) | Ki [1] | SMILES
5700 nM | 50 nM | < 3 nM |  | COc1ccc(NCCNC(=O)[C@H](CC(C)C)NC(=O)c2ccc(C(C)C)cc2)cc1
1200 nM | < 30 nM | < 3 nM |  | CCCc1ccc(C(=O)N[C@@H](CC(C)C)C(=O)NCCNc2ccc(OC)cc2)cc1
9500 nM | > 10000 nM | 6 nM | 15 nM | COc1ccc(NCCNC(=O)[C@H](CC(C)C)NC(=O)c2ccc(OCc3ccccc3)cc2)cc1
